ChEMBL document CHEMBL3779787, “Amorfrutin C Induces Apoptosis and Inhibits Proliferation in Colon Cancer Cells through Targeting Mitochondria” (J Nat Prod, 2016)
Calls of active or inactive are those of the source. The calls are words filed in the database; no cut-off is given here.

Experiments:
HT-29 [1] = assay: Upregulation of p27/Kip1 expression in human HT-29 cells at 10 uM after 48 hrs by immunoblotting method; type: functional, cell-based
Method in brief: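 HT-29 cells exposed 48 h to 10 μM compound. Whole-cell protein lysates probed for cell-cycle modulators by immunoblotting.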

HT-29 [2] = assay: Induction of apoptosis in human HT-29 cells at 30 uM after 24 hrs by annexin V-FLUOS/propidium iodide staining-based flow cytometry in presence of N-acetylcysteine; type: functional, cell-based
Method in brief: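 HT-29 treated 24 h with 30 μM with or without antioxidant (NAC 1 mM, D3T 25 μM). Apoptosis by annexin V/propidium iodide flow cytometry; means ± SEM, n = 3.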

HT-29 [3] = assay: Increase in extracellular acidification rate in human HT-29 cells at 2 uM measured for 20 to 150 mins by time-resolved fluorescence assay relative to control; type: functional
Method in brief: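 HT-29 cells seeded 80 000/well, incubated overnight at 37 °C without CO2. Washed and loaded with pH-sensitive time-resolved fluorescence probe in low-buffering medium (1 mM PBS pH 7.4, 20 mM glucose, salts), 10 min at 37 °C, then compound added, wells unsealed. Read 200 min at 37 °C; lifetime converted to pH, rate taken 20–150 min as H+ change/min; n = 8.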

HT-29 [4] = assay: Antiproliferative activity against human HT-29 cells assessed as cellular DNA content at 20 uM after 48 hrs by CyQUANT NF fluorescence assay in presence of PPAR siRNA; type: functional, cell-based
Method in brief: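 HT-29 reverse-transfected with equimolar siRNA pool against PPARα, β/δ, γ (10 nM each) or 30 nM nonspecific siRNA, seeded 850 cells/well. After 48 h, 20 μM compound added for a further 48 h. Relative cell number from DNA content; means ± SD, n = 8.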

HT-29 [5] = assay: Induction of cell cycle arrest in human HT-29 cells assessed as accumulation at S phase at 10 uM by flow cytometry (reference value: 11%); type: functional
[6] = Antiproliferative activity against human PC3 cells assessed as cellular DNA content after 72 hrs by CyQUANT NF fluorescence assay; type: functional, cell-based; conditions: PC-3, 72 h
Method in brief: (§1)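 Cells seeded at 750 (HT-29), 250 (PC-3) or 900 (T84, MCF7) cells/well, treated next day with concentration series for 72 h (HT-29, PC-3) or 96 h (T84, MCF7). Relative cell number from cellular DNA content by fluorescent DNA-binding dye. Variable-slope fit; efficiency = maximal inhibition (100% − Bottom) vs untreated; IC50 relative to the compound's own maximal efficiency.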

HT-29 [7] = assay: Induction of apoptosis in human HT-29 cells at 30 uM after 24 hrs by annexin V-FLUOS/propidium iodide staining-based flow cytometry in presence of PPAR siRNA; type: functional, cell-based
Method in brief: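 HT-29 transfected with PPARα/β/δ/γ siRNA pool (10 nM each) or 30 nM nonspecific siRNA, seeded 150 000 cells/well. After 48 h, 30 μM compound added for a further 24 h. Phosphatidylserine externalization by annexin V flow cytometry; means ± SEM, n = 6.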

MCF7 = assay: Antiproliferative activity against human MCF7 cells assessed as cellular DNA content after 96 hrs by CyQUANT NF fluorescence assay relative to control; type: functional; method in brief: as §1
HT-29 [8] = assay: Induction of apoptosis in human HT-29 cells assessed as opening of mitochondrial permeability transition pore at 30 uM after 30 mins calcein/CoCl2 staining-based fluorescence assay in presence of cyclosporinA; type: functional, cell-based
Method in brief: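 Trypsinized HT-29 (10^6 cells/mL) in HBSS/Ca with 10 nM calcein and 400 μM CoCl2. Pretreated 60 min at 37 °C with 2 μM cyclosporin A or vehicle, then test compound for 30 min at 37 °C. Washed; mitochondrial calcein fluorescence by flow cytometry; means ± SEM, n = 6.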

Compound: COc1c(CC=C(C)C)c(O)c(C(=O)O)c(CCc2ccccc2)c1CC=C(C)C
- Activity (HT-29 [1]): Active
- Activity (HT-29 [2]): Active
- fold change (FC) (HT-29 [3]): 3
- Activity (HT-29 [4]): Active
- Activity (HT-29 [5]): 2%
- IC50 [6]: 16 µM
- Activity (HT-29 [7]): Active
- Efficacy (MCF7): 92%
- Activity (HT-29 [8]): inactive
